Test results from ChEMBL document CHEMBL1137404, “Enzyme specific activation of benzoquinone ansamycin prodrugs using HuCC49DeltaCH2-beta-galactosidase conjugates” (J Med Chem, 2006).
pIC50: −log10 of the molar value. Activity calls are given as the source filed them. The rule behind the calls is not given here.

Legend:
LS174T [1] = assay: Cytotoxicity against human LS174T cells by MTS assay; format: functional, cell-based
In short: (§1)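 LS174T cells (2,000−5,000/well) grown 24 h, then given 1 h with PBS, enzyme-only staining buffer or antibody-enzyme conjugate (2 units) and washed three to five times. Compound added at 0−25 μM for 72 h.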

LS174T [2] = assay: Cytotoxicity against human LS174T cells in presence of HuCC49deltaCH2-beta galactosidase conjugate by MTS assay; format: functional, cell-based; in short: as §1
LS174T [3] = assay: Induction of Hsp90-mediated AKT degradation in human LS174T cells after 1 hr in presence of HuCC49deltaCH2-beta galactosidase conjugate by Western blotting; format: functional
In short: (§2)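 LS174T cells at 50−70% confluence given 1 h with free β-galactosidase or antibody-enzyme conjugate in PBS with 2% FBS, washed, then exposed 24 h to 2 or 10 μM compound. Lysates (30 μg) run on 10% SDS-PAGE and blotted for AKT and β-actin by ECL. AKT expressed as Akt:β-actin ratio relative to control (100%).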

LS174T [4] = assay: Induction of Hsp90-mediated AKT degradation in human LS174T cells in absence of HuCC49deltaCH2-beta galactosidase by Western blotting at 2 uM; format: functional; in short: as §2
LS174T [5] = assay: Induction of Hsp90-mediated AKT degradation in human LS174T cells in presence of HuCC49deltaCH2-beta galactosidase conjugate by Western blotting at 2 uM; format: functional; in short: as §2
LS174T [6] = assay: Induction of Hsp90-mediated AKT degradation in human LS174T cells in presence of HuCC49deltaCH2-beta galactosidase conjugate by Western blotting at 10 uM; format: functional; in short: as §2
LS174T [7] = assay: Induction of Hsp90-mediated AKT degradation in human LS174T cells in absence of HuCC49deltaCH2-beta galactosidase by Western blotting at 10 uM; format: functional; in short: as §2

| SMILES | pIC50 (LS174T [1]) | pIC50 (LS174T [2]) | Activity (LS174T [3]) [%] | Activity (LS174T [4]) | Activity (LS174T [5]) [%] | Activity (LS174T [6]) [%] | Activity (LS174T [7]) [%] |
| --- | --- | --- | --- | --- | --- | --- | --- |
| CO[C@H]1/C=C\C=C(/C)C(=O)NC2=CC(=O)C(NCCO[C@@H]3O[C@H](CO)[C@H](O)[C@H](O)[C@H]3O)=C(C[C@@H](C)C[C@H](OC)[C@H](O)[C@@H](C)/C=C(\C)[C@@H]1OC(N)=O)C2=O | < 4.60 | 5.95 | 70 | inactive | – | – | – |
| CO[C@H]1/C=C\C=C(/C)C(=O)NC2=CC(=O)C(N)=C(C[C@@H](C)C[C@H](OC)[C@H](O)[C@@H](C)/C=C(\C)[C@@H]1OC(N)=O)C2=O | – | – | – | 70% | 70 | 70 | 70 |
| COC1=C2C[C@@H](C)C[C@H](OC)[C@H](O)[C@@H](C)/C=C(\C)[C@H](OC(N)=O)[C@@H](OC)/C=C\C=C(/C)C(=O)NC(=CC1=O)C2=O [GELDANAMYCIN] | 6.35 | – | – | – | – | – | – |
